# Screening data deposited in PubChem by several laboratories.
# HTR5A inv ctr – counter-screen for OPRM1-OPRD1 inverse agonists: human HTR5A inverse agonism. P47898. HTR5A cell line, luminescence. inhibition, % at 9.3 µM. 0.083% of 340,000 active; in the data active = inhibition mostly above about 23%, no sharp cut-off; inactive = mostly below about 18%
# Target sequence (P47898 whole entry, looked up): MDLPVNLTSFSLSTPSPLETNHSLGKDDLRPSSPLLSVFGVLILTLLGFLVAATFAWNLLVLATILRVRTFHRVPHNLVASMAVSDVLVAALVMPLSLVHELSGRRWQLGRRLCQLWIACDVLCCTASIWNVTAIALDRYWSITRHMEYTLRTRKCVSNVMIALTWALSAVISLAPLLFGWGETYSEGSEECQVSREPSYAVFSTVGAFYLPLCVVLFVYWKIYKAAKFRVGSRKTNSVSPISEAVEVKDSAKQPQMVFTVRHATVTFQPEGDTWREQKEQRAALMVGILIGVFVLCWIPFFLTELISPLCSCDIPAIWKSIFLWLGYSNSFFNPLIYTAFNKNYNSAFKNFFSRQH
# MOR-DOR ag – OPRM1-OPRD1 heterodimerization agonism. cells, luminescence. 0.3% of 340,000 active. activation, % at 9.3 µM. P35372+P41143; in the data active = activation above about 18%
# HTR5A ag ctr – counter-screen for OPRM1-OPRD1 agonists: human HTR5A agonism; P47898; HTR5A agonist assay, luminescence, cell-based; AID 504692; 0.61% of 340,000 active; activation, % at 9.3 µM; in the data active = activation mostly above about 9.5%, no sharp cut-off; inactive = mostly below about 7.6%
# Arrestin-AP2 inh – inhibitors of human beta-arrestin and AP2 interaction. 0.31% of 340,000 active. inhibition, % at 10 µM. AID 504490. FITC-arrestin peptide / GST-AP2 beads, flow cytometry; AP2 beta2 appendage carries R879A mutation;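 active = inhibition above a set limit, near 3 SD of compounds lacking own fluorescence, cut at about 54% in these data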
#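 Assay system: GST-AP2 R879A bound to glutathione beads, E. coli-expressed; Medium: PBS with 0.05% Tween 20 and 0.1% BSA; Also added: fluorescein-tagged arrestin peptide at 50 nM final; Timing: 12 min plus 1 h, RT; Measured by: flow cytometry, FL1 (488/535 nm); Evaluation: percent drop in bead-associated FITC signal.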
# OPRM1-OPRD1 inv – inverse agonists of human mu-delta opioid receptor heterodimerization | cell-based MOR-DOR heterodimer luminescence, inverse agonism | inhibition, % at 9.3 µM | 0.21% of 340,000 active | AID 504357; in the data active = inhibition above about 22%, passing the limit was not always enough
# DAGLB inh – blocks human DAGLB lipase activity; Q8NCG7; AID 504411; 0.059% of 340,000 active; HEK293T DAGLB membrane lysate, EnzChek fluorogenic substrate; inhibition, % at 5.17 µM; in the data active = inhibition above about 34%
# OPRM1-D1 inv cf – OPRM1-OPRD1 heterodimer inverse agonism, confirmation; inhibition, % at 9.3 µM; shares compounds with OPRM1-OPRD1 inv; cells expressing OPRM1/OPRD1 heterodimer, luminescence; 20% of 580 active; AID 504900; in the data active = inhibition above about 32%
# HTR5A inv ctr2 – inverse agonist of human HTR5A in OPRM1-OPRD1 counter-screen; shares compounds with OPRM1-OPRD1 inv; HTR5A-expressing cells, luminescence, inverse agonism; inhibition, % at 9.3 µM; 580 tested, under 10 active; AID 504914; call rule not given here
# A number is an active result; - = inactive; . = no result shown. Rows were chosen to be rich in hits. Some 1.4% of all compounds tested hit in one or more screens of this group.
SMILES,HTR5A inv ctr,MOR-DOR ag,HTR5A ag ctr,Arrestin-AP2 inh,OPRM1-OPRD1 inv,DAGLB inh,OPRM1-D1 inv cf,HTR5A inv ctr2
O=C(CN=C1NS(=O)(=O)c2ccccc21)OCC(=O)c1cc(F)ccc1F,-,-,-,-,30,-,-,46
COc1c(C(=O)NC(=S)Nc2nnn(C)n2)cc2ccccc2c1Br,-,-,-,-,-,-,.,.
Cc1ccc(C(=O)C2=C(O)C(=O)N(Cc3cccnc3)C2c2ccc(OC(C)C)cc2)o1 (stereo unspecified),-,-,-,-,-,-,.,.
CCn1nc(NC(=O)c2ccncc2)c2cc3cccc(C)c3nc21,-,-,-,-,-,-,.,.
COCC(C)OC(=O)c1c(N)n(CC(C)C)c2nc3ccccc3nc12 (stereo unspecified),-,-,-,-,59,-,37,-
Cc1ccc2c(c1)C(=O)C(=O)N2c1ccc(Cl)cc1,-,-,-,-,58,-,-,-
O=C1CSC(=S)N1N=Cc1ccc(Cl)s1,-,-,-,-,-,-,.,.
Cc1ccc(C(=O)NCC(=O)OCC(=O)c2ccc(C)c([N+](=O)[O-])c2)cc1,-,-,-,-,51,-,42,-
O=C(/C=C/c1ccccc1)C1=C(O)C(=O)N(CCO)C1c1ccccc1[N+](=O)[O-] (stereo unspecified),-,-,-,-,52,-,-,-
Cc1[nH][nH]c(=O)c1C(c1c(C)[nH][nH]c1=O)c1cn(Cc2ccc(F)cc2)c2ccccc12,-,-,-,-,43,-,-,-
COc1ccc(CN2C(=O)C(CC(C)C)Nc3ncnc(N4CCN(c5ccccc5)CC4)c32)cc1 (stereo unspecified),-,-,-,-,-,-,.,.
COc1ccc2nc(Cl)c(C=O)c(N3CCOCC3)c2c1,.,.,.,.,.,-,.,.
CC(C)c1ccc(NC2(C#N)C(=O)Nc3ccccc32)cc1 (stereo unspecified),-,-,-,-,59,-,-,-
Cc1ccc(C(=O)COC(=O)CNC(=O)C(c2ccccc2)c2ccccc2)cc1[N+](=O)[O-],-,-,-,-,66,-,41,-
CC(=O)Nc1ccc(O)c(-c2nc3ccccc3s2)c1,-,-,-,.,26,-,-,-
CCn1cc(S(=O)(=O)Nc2cccnc2)cn1,-,-,-,-,37,-,41,-
CCc1ccc(CN2CCC(Oc3ccc(C(=O)N4CCCC4)cc3)CC2)cc1,-,-,-,-,-,-,.,.
COc1ccc(NC(=O)c2ccc(-c3csc(C)n3)cc2)cc1,-,-,-,-,-,-,.,.
Cc1nc2ccccc2n1CC(=O)c1ccccc1,-,-,-,-,-,-,.,.
Cc1[nH][nH]c(=O)c1N=Nc1ccc(S(N)(=O)=O)cc1,.,.,.,-,.,.,.,.
O=S(=O)(NCc1ccccc1F)c1cccc(S(=O)(=O)N2CCOCC2)c1,-,-,-,-,-,-,.,.
CCOC(=O)c1ccc(-n2c(N)c(C(=O)NCC3CCCO3)sc2=S)cc1 (stereo unspecified),-,-,-,-,34,-,-,-
O=C(NC(=S)Nc1ccccc1O)c1cncc(Br)c1,-,-,-,-,41,-,-,-
Cc1ccc(N=C2C(=O)Nc3c(C)cccc32)cc1,-,-,-,-,55,-,32,-
COc1ccc(N=C2C(=O)Nc3c(C)cccc32)cc1,-,-,-,-,62,-,51,-
SMILES,HTR5A inv ctr,MOR-DOR ag,HTR5A ag ctr,Arrestin-AP2 inh,OPRM1-OPRD1 inv,DAGLB inh,OPRM1-D1 inv cf,HTR5A inv ctr2
NC(N)=NS(=O)(=O)c1ccc(N=C2C(=O)Nc3ccccc32)cc1,-,-,-,-,53,-,70,-
CN(C)CCCN(C(=O)c1ccc(S(=O)(=O)N2CCc3ccccc32)cc1)c1nc2ccc(Cl)cc2s1,-,-,-,-,-,-,.,.
Cc1cccc(C)c1NC(=O)C(NC=O)c1ccc(Cl)cc1 (stereo unspecified),-,-,-,-,33,-,-,-
O=C(NCC1CCN(Cc2ccccc2F)CC1)Nc1ccccc1F,-,-,-,-,-,-,.,.
CC(=O)N(C)C[C@@H]1Oc2ncc(Br)cc2C(=O)N([C@H](C)CO)C[C@@H]1C,.,.,.,.,.,-,.,.
Cc1ccc(NC(=S)NNc2ncc(C(F)(F)F)cc2Cl)cc1,-,-,-,-,55,-,-,-
O=C(OCC(=O)c1ccc(Cl)cc1Cl)c1ccc2c(c1)C(=O)N(c1cccc3ncccc13)C2=O,-,-,-,-,43,-,-,-
O=C(NC(=S)Nc1ccc(O)cc1)c1ccccc1Cl,-,-,-,-,-,-,.,.
Cn1nnc(NC(=S)NC(=O)c2cccc3c(Br)cccc23)n1,-,-,-,-,33,-,-,-
CC(NCCCSc1ccccc1)C(O)c1ccc(O)cc1 (stereo unspecified),.,.,.,.,.,-,.,.
O=C(c1cc(Cl)cc(Cl)c1)N1CCC2CC1c1cc(N3CCCCC3)ccc12 (stereo unspecified),.,.,.,.,.,-,.,.
O=C(NC(=S)Nc1ccccc1O)c1cccnc1,-,-,-,-,35,-,-,-
CN1CCN(c2ccc3sc(-n4ccc5ccccc54)nc3c2)CC1,.,.,.,.,.,-,.,.
CC(=O)Nc1ccccc1C(=O)C(=O)O,-,-,-,-,37,-,-,-
CC1CC(C)CN(c2ncc3c(n2)CC(c2ccccc2Cl)CC3=O)C1 (stereo unspecified),-,-,-,-,-,-,.,.
COCCN(C(=O)CSc1nnc(-c2ccccc2F)n1N)c1c(N)n(Cc2ccccc2)c(=O)[nH]c1=O,-,-,-,-,29,-,-,-
Cc1ccc(C2C(C(=O)c3cc4ccccc4o3)=C(O)C(=O)N2CCN2CCOCC2)o1 (stereo unspecified),-,-,-,-,42,-,-,-
NC(N)=NS(=O)(=O)c1ccc(NC(=S)Nc2ccc(F)cc2)cc1,-,-,-,-,-,-,.,.
Cc1ccccc1NC1(C#N)C(=O)Nc2ccccc21 (stereo unspecified),-,-,-,-,58,-,-,-
O=C(NCc1ccccc1CN1CCCC1)c1ccc(S(=O)(=O)Nc2ccccc2)cc1,.,.,.,.,.,-,.,.
COc1cccc(C(=O)NC(=S)Nc2nnn(C)n2)c1,-,-,-,-,28,-,-,-
O=C(OCC(=O)c1ccc(Cl)cc1Cl)c1ccccn1,-,-,-,-,50,-,-,-
Cc1cc(N2O[C@H]3C=C[C@@H]2C3)no1,-,-,-,-,-,-,.,.
O=C(Cc1ccccc1)NCC(=O)OCC(=O)c1ccc(Cl)c([N+](=O)[O-])c1,-,-,-,-,90,-,70,-
Cc1onc(-c2ccccc2)c1C(=O)NNC(=S)NC(=O)/C=C/c1ccccc1,-,-,-,-,-,-,.,.
